# The source made the active and inactive calls. The rule behind the calls is not given here.
# Assays:
# Nucleic Acid [1] = experiment: Inhibitory activity against DNA polymerase III (DNA pol III) of Staphylococcus aureus at a concentration of 500 uM; format: nucleic-acid assay
# Procedure, shortened: (§1)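 S. aureus pol III was PCR-cloned into pET15, expressed in BL21 (1 mM IPTG), and purified on HiTrapQ then HiTrap Blue. Enzyme-started, it ran 30 min at 30 °C and was stopped with cold TCA/NaPPi. Incorporation was read by filter capture and scintillation counting.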
# Nucleic Acid [2] = experiment: Inhibitory activity against DNA polymerase III (DNA pol III) of Staphylococcus aureus at a concentration of 500 uM; NA means Inactive; format: nucleic-acid assay; procedure, shortened: as §1
# Streptococcus pneumoniae = experiment: Antibacterial activity against Streptococcus pneumoniae; format: functional
# Procedure, shortened: (§2)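 Broth microdilution MIC against B. subtilis F2, E. faecium RLA-1, S. aureus MB2865 and S. pneumoniae MCL5350. Compounds were DMSO stocks, serially 2-fold diluted from 100 μM final, at 5% final DMSO, with a DMSO vehicle control. Wells were inoculated from cultures diluted in PBS and incubated overnight at 37 °C. MIC was scored visually as the lowest concentration preventing growth.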
# Staphylococcus aureus = experiment: Antibacterial activity against Staphylococcus aureus; format: functional; procedure, shortened: as §2
# Bacillus subtilis = experiment: Antibacterial activity against Bacillus subtilis; format: functional; procedure, shortened: as §2
# Enterococcus faecium = experiment: Antibacterial activity against Enterococcus faecium; format: functional; procedure, shortened: as §2
# Nucleic Acid [3] = experiment: Inhibitory activity against DNA polymerase III (DNA pol III) of Staphylococcus aureus; format: nucleic-acid assay; procedure, shortened: as §1
SMILES,inhibition (Nucleic Acid [1]),MIC (Streptococcus pneumoniae),MIC (Bacillus subtilis),IC50 (Nucleic Acid [3]),other results
COc1ccc(CNc2nc(O)c3c[nH]nc3n2)cc1,10%,–,–,–,–
CC(C)c1ccc(CNc2nc(O)c3c[nH]nc3n2)cc1,–,–,–,–,NA (Nucleic Acid [2]): inactive
Oc1[nH]c(NCc2cccc(C(F)(F)F)c2)nc2nncc1-2,–,–,–,–,NA (Nucleic Acid [2]): inactive
COc1cccc(CNc2nc(O)c3c[nH]nc3n2)c1,–,–,–,–,NA (Nucleic Acid [2]): inactive
Oc1[nH]c(NCc2ccccc2)nc2nncc1-2,32%,–,–,–,–
Oc1[nH]c(NCc2ccccc2Cl)nc2nncc1-2,–,–,–,–,NA (Nucleic Acid [2]): inactive
Cc1ccc(CNc2nc(O)c3c[nH]nc3n2)c(C)c1,–,–,–,–,inhibition (Nucleic Acid [2]): 12%
Oc1[nH]c(NCc2ccc(Cl)c(Cl)c2)nc2nncc1-2,58%,–,–,108 µM,–
Oc1[nH]c(NCc2ccc(Br)cc2)nc2nncc1-2,23%,–,–,–,–
Oc1[nH]c(NCc2ccc(F)c(Cl)c2)nc2nncc1-2,24%,–,–,–,–

# More lines, main results first:
inhibition (Nucleic Acid [1]),MIC (Streptococcus pneumoniae),MIC (Bacillus subtilis),IC50 (Nucleic Acid [3]),SMILES,other results
62%,14 µg/mL,7 µg/mL,214 µM,Cc1ccc(Nc2nc(O)c3c[nH]nc3n2)cc1Cl,MIC (Staphylococcus aureus): 14 µg/mL; MIC (Enterococcus faecium): 28 µg/mL
88%,13 µg/mL,7 µg/mL,68 µM,CCc1cc(Nc2nc(O)c3c[nH]nc3n2)ccc1C,MIC (Staphylococcus aureus): 27 µg/mL; MIC (Enterococcus faecium): 13 µg/mL
69%,8 µg/mL,8 µg/mL,129 µM,Cc1ccc(Nc2nc(O)c3c[nH]nc3n2)cc1Br,MIC (Staphylococcus aureus): 8 µg/mL; MIC (Enterococcus faecium): 16 µg/mL
36%,26 µg/mL,13 µg/mL,–,Cc1ccc(Nc2nc(O)c3c[nH]nc3n2)cc1C,–
86%,9 µg/mL,9 µg/mL,71 µM,Cc1ccc(Nc2nc(O)c3c[nH]nc3n2)cc1I,MIC (Staphylococcus aureus): 9 µg/mL; MIC (Enterococcus faecium): 18 µg/mL

# Source: ChEMBL document CHEMBL1145030, “Novel pyrazolo[3,4-d]pyrimidine-based inhibitors of Staphlococcus aureus DNA polymerase III: design, synthesis, and biological evaluation” (J Med Chem, 2003)
